According to ChEMBL document CHEMBL4346668, “Novel multitarget inhibitors with antiangiogenic and immunomodulator properties” (Eur J Med Chem, 2019):

Assays:
[1] = test system: HT-29; test: Antiproliferative activity against human HT-29 cells incubated for 2 days by MTT assay; type: functional, cell-based; conditions: HT-29, 48 h
Summary of the method: (§1)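 MTT assay. Cells seeded at 3 × 10³/well (HeLa, A549, HMEC-1, HEK-293) or 5 × 10³/well (HT-29, MCF-7) in their growth media with serial compound dilutions from 10 mM DMSO stocks. Incubated 2 days at 37 °C, 5% CO₂, then MTT added for 3 h and formazan dissolved in DMSO. A540 read and viability expressed versus untreated cells. IC₅₀ determined graphically; three independent experiments.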

[2] = test system: HeLa; test: Antiproliferative activity against human HeLa cells incubated for 2 days by MTT assay; type: functional, cell-based; conditions: 48 h; summary of the method: as §1
[3] = test system: A549; test: Induction of apoptosis in human A549 cells assessed as apoptotic cells at 100 uM incubated for 24 hrs by FITC-Annexin V staining based flow cytometric analysis (reference value: 20%); type: functional
[4] = test system: A549; test: Immunomodulatory activity in human A549 cells assessed as reduction in PD-L1 expression level at 100 uM incubated for 24 hrs by ELISA relative to control; type: functional; design: scale not given: the % may be the effect or the level left
Summary of the method: (§2)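 A549 cells (3·10⁵/well) treated 24 h with compound; final concentration 100 µM for some compounds and 15 µM for others per table footnote. Lysates protein-normalized by Bradford, and PD-L1 and c-Myc quantified by commercial ELISA kits as % of DMSO-treated cells. Mean ± SD of three experiments.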

[5] = test system: HMEC-1; test: Antiproliferative activity against HMEC1 cells incubated for 2 days by MTT assay; type: cell-based; conditions: Homo sapiens, HMEC-1, 48 h; summary of the method: as §1
[6] = test system: A549; test: Antiproliferative activity against human A549 cells incubated for 2 days by MTT assay; type: functional, cell-based; conditions: A549, 48 h; summary of the method: as §1
[7] = target: Vascular endothelial growth factor receptor 2 (Homo sapiens) (UniProt P35968)
[8] = test system: A549; test: Immunomodulatory activity in human A549 cells assessed as reduction in c-Myc expression level at 100 uM incubated for 24 hrs by ELISA relative to control; type: functional; design: scale not given: the % may be the effect or the level left; summary of the method: as §2
[9] = test system: MCF7; test: Antiproliferative activity against human MCF7 cells incubated for 2 days by MTT assay; type: functional, cell-based; conditions: MCF7, 48 h; summary of the method: as §1
[10] = test system: A549; test: Effect on VEGFR2 in human A549 cells assessed as total VEGFR2 level at 10 uM incubated for 24 hrs by flow cytometric analysis relative to control; type: functional
[11] = test system: HEK293; test: Antiproliferative activity against HEK293 cells incubated for 2 days by MTT assay; type: cell-based; conditions: Homo sapiens, HEK293, 48 h; summary of the method: as §1
[12] = test system: A549; test: Effect on VEGFR2 in human A549 cells assessed as membrane VEGFR2 level at 10 uM incubated for 24 hrs by flow cytometric analysis relative to control; type: functional
Summary of the method: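 A549 cells incubated 24 h with compound at 10 µM. Membrane VEGFR-2 (fixed cells) and total VEGFR-2 (permeabilized or lysate) stained with Alexa Fluor 647 anti-CD309 and quantified by flow cytometry relative to DMSO control; mean ± SD of three experiments.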

[13] = target: Programmed cell death 1 ligand 1 (Homo sapiens) (UniProt Q9NZQ7); test: Binding affinity to PDL1 (unknown origin) assessed as change in melting temperature at 100 uM by fluorescence based real time RT-PCR analysis
[14] = test system: HMEC-1; test: Antiangiogenic activity against HMEC1 cells assessed as inhibition of tube formation incubated for 20 hrs by matrigel based tube formation assay; type: functional, Homo sapiens
Summary of the method: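 HMEC-1 cells in EGM-2MV medium seeded at 2 x 10⁴ cells/well on Matrigel (10 mg/mL, gelled 30 min at 37°C) and attached for 30 min. Compounds were added at different concentrations and tube formation was assessed after 20 h at 37°C. The minimum concentration at which inhibition began was reported. Data representative of three experiments.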

[15] = test system: A549; test: Effect on VEGFR2 in human A549 cells assessed as total VEGFR2 level at 100 uM incubated for 24 hrs by flow cytometric analysis relative to control; type: functional
[16] = test system: A549; test: Effect on VEGFR2 in human A549 cells assessed as membrane VEGFR2 level at 100 uM incubated for 24 hrs by flow cytometric analysis relative to control; type: functional
Summary of the method: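 A549 cells exposed 24 h to compound at 100 µM. Membrane VEGFR-2 stained on fixed cells with Alexa Fluor 647 anti-VEGFR-2; Triton X-100 permeabilization before fixation used for total VEGFR-2. Flow cytometry, % of DMSO control; mean ± SD of three experiments.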

[17] = test system: HMEC-1; test: Effect on VEGFR2 in HMEC1 cells assessed as membrane VEGFR2 level at 100 uM incubated for 24 hrs by flow cytometric analysis relative to control; type: functional, Homo sapiens
Summary of the method: (§3)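 HMEC-1 cells exposed 24 h to compound at 100 µM. Membrane VEGFR-2 measured on fixed cells stained with Alexa Fluor 647 anti-CD309; total VEGFR-2 measured after Triton X-100 permeabilization before fixation. Read by flow cytometry as % of DMSO control.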

[18] = test system: HMEC-1; test: Effect on VEGFR2 in HMEC1 cells assessed as total VEGFR2 level at 100 uM incubated for 24 hrs by flow cytometric analysis relative to control; type: functional, Homo sapiens; summary of the method: as §3
[19] = test system: HMEC-1; test: Effect on VEGFR2 in HMEC1 cells assessed as membrane VEGFR2 level at 10 uM incubated for 24 hrs by flow cytometric analysis relative to control; type: functional, Homo sapiens
Summary of the method: (§4)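 HMEC-1 cells exposed 24 h to compound. Membrane VEGFR-2 measured on fixed cells stained with Alexa Fluor 647 anti-CD309; total VEGFR-2 measured on lysates or permeabilized cells. Read by flow cytometry as % of DMSO control; mean ± SD of three experiments.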

[20] = test system: HMEC-1; test: Effect on VEGFR2 in HMEC1 cells assessed as total VEGFR2 level at 10 uM incubated for 24 hrs by flow cytometric analysis relative to control; type: functional, Homo sapiens; summary of the method: as §4
[21] = test system: A549; test: Antiproliferative activity against human A549 cells at 200 uM incubated for 24 hrs in presence of Jurkat T cells by trypan blue staining based Neubauer chamber method relative to control; type: functional
Summary of the method: (§5)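 Co-culture of 5 × 10⁴ tumor cells/well with 2 × 10⁵ PD-1-expressing Jurkat T cells in 1.5 mL, treated 24 h with compound at 200 µM. Supernatant discarded; tumor cells trypsinized, stained with trypan blue and living cells counted in a Neubauer chamber. Proliferation inhibition (%) attributable to Jurkat presence reported; representative of three experiments.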

[22] = test system: HT-29; test: Antiproliferative activity against human HT-29 cells at 200 uM incubated for 24 hrs in presence of Jurkat T cells by trypan blue staining based Neubauer chamber method relative to control; type: functional; summary of the method: as §5

Sequence of Vascular endothelial growth factor receptor 2 (Homo sapiens) (P35968 whole entry): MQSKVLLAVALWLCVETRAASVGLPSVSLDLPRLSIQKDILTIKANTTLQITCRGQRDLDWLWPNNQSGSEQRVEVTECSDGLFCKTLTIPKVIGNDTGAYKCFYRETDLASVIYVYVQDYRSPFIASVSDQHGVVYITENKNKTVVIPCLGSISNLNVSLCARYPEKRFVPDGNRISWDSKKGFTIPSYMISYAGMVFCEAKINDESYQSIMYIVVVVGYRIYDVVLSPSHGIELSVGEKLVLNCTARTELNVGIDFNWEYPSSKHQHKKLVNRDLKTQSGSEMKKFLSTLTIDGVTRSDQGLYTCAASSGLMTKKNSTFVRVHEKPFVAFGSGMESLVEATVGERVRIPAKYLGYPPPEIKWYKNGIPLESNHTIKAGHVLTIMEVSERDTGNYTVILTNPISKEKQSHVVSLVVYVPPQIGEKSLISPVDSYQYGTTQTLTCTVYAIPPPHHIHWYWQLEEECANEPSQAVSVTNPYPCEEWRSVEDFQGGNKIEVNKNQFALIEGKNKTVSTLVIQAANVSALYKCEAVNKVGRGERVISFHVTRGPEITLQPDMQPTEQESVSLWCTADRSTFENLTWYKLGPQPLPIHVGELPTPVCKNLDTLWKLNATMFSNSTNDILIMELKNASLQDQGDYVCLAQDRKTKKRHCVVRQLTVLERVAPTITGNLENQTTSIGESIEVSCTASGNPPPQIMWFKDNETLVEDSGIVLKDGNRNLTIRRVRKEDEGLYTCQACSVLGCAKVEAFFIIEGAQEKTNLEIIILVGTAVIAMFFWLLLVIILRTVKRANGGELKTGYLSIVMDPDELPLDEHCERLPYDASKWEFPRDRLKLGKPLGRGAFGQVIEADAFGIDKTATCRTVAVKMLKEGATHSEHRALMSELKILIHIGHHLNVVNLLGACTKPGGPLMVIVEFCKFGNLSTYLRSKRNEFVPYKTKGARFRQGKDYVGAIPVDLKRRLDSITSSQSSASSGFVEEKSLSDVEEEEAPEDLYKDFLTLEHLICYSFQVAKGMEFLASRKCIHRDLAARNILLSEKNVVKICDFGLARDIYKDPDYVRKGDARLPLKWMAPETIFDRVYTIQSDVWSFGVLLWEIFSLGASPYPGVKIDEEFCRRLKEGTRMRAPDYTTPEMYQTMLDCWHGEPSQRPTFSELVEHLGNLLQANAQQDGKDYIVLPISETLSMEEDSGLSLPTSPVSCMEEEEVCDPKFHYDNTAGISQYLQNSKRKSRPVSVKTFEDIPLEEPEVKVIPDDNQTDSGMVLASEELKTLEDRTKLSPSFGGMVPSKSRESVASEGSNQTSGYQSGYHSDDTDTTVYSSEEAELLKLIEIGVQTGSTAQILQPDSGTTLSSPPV
Sequence of Programmed cell death 1 ligand 1 (Homo sapiens) (Q9NZQ7 whole entry): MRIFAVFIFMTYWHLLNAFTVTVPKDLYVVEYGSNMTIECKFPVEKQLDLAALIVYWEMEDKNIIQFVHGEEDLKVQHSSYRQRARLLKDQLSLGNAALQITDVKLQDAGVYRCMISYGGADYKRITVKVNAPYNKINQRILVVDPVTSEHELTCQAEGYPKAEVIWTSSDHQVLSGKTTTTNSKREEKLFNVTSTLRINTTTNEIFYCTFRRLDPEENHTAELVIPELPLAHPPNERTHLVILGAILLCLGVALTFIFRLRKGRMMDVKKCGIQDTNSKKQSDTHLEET

Compound	IC50 [1] [µM]	IC50 [2] [µM]	Activity [3] [%]	Activity [4] [%]	IC50 [5] [µM]	IC50 [6] [µM]	ΔTm [7] [°C]	Activity [8] [%]	IC50 [9] [µM]	Activity [10] [%]	IC50 [11] [µM]	Activity [12] [%]	ΔTm [13] [°C]	MAC [14] [µM]	Activity [15] [%]	Activity [16] [%]	Activity [17] [%]	Activity [18] [%]	Activity [21] [%]	Activity [22] [%]	other results
COc1ccc(CCc2cccc(NC(=O)Nc3ccccc3Cl)c2)cc1	20	69	76	61	48	24	16.2	63	> 100	100	90	100	2.25	1							
CNC(=O)c1cc(Oc2ccc(NC(=O)Nc3ccc(Cl)c(C(F)(F)F)c3)cc2)ccn1 [SORAFENIB]	17	6.1	48		34	27			14	85	5	92		10	85	92	46	64			Activity [19]: 46%; Activity [20]: 64%
COc1ccc(Cc2cn(CCNC(=O)Nc3cccc(Cl)c3)nn2)cc1	> 200	> 200		70	> 200	> 200	7.34	60	> 200		> 200		1.89	50	86	95	74	81	49	76	
COc1ccc(Cc2cn(CCNC(=O)Nc3ccc(Cl)cc3)nn2)cc1	> 200	> 200		69	> 200	> 200	5.09	73	> 200		> 200		1.93	400			90	102	16	84	
COc1ccc(CCc2cccc(NC(=O)Nc3cccc(Cl)c3)c2)cc1	14	16.5	95	51	50	> 200	4.1	51	8.2	98	5.3	97	5.2	10							
COc1ccc(CCc2cccc(NC(=O)Nc3ccc(Cl)cc3)c2)cc1	1.5	21	65	38	> 200	> 200	10.2	44	15.3	96	1.8	97	2.27	100					16		
COc1ccc(Cc2cn(CCNC(=O)Nc3cccc(Br)c3)nn2)cc1	> 200	> 200		80	> 200	> 200	7.34		> 200		> 200		0.79		80	98	79	78			
COc1ccc(Cc2cn(CCNC(=O)Nc3ccc(C)cc3)nn2)cc1	> 200	> 200		66	> 200	> 200	3.68	70	> 200		> 200		3.09				97	90	6	22	
COc1ccc(Cc2cn(CCNC(=O)Nc3ccc(Br)cc3)nn2)cc1	> 200	> 200		>100	> 200	> 200	2.61		> 200		> 200		8.74		61	70	40	55			
COc1ccc(/C=C/c2cccc(NC(=O)Nc3ccccc3Cl)c2)cc1	47	> 100	42	74	> 100	61	10.2		> 100	42	57	109	5.09	10							Activity [19]: 76%; Activity [20]: 121%
